Results on 14 compounds are retold here after ChEMBL document CHEMBL1154076, “New furanoflavanoids, intestinal alpha-glucosidase inhibitory and free-radical (DPPH) scavenging, activity from antihyperglycemic root extract of Derris indica (Lam.)” (Bioorg Med Chem, 2009).

Active and inactive are the calls of the source. The rule behind the calls is not given here.

The nature of assay [1]: Inhibition of rat alpha-glucosidase assessed as p-nitrophenol release at 50 ug/ml. In outline: (§1)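 Crude enzyme is the sonicated supernatant of rat intestinal acetone powder in normal saline (100:1 w/v). Sample (5 mg/mL DMSO stock) in 100 mM phosphate buffer, pH 6.8, is preincubated 5 min with enzyme. p-Nitrophenyl-α-D-glucopyranoside (5 mM solution) is added, and p-nitrophenol is read at 405 nm after 5 min. Blanks omit substrate; the control is DMSO. Inhibition % = (1 − B/A) × 100. IC50 is taken by log regression over ≥5 dilutions. n = 3.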

For assay [2], the system named is Radical scavenging activity. Nature of the assay: Antioxidant activity assessed as DPPH radical scavenging activity. The format is functional. In short, it runs like this:
(§2)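 DPPH (0.5 mM solution in absolute ethanol) is mixed with test sample (1 mg/mL DMSO stock) in 0.1 M Tris-HCl, pH 7.4. The mixture is shaken, kept in the dark for 30 min, and read at 517 nm. Scavenging % = (1 − B/A) × 100 versus a no-sample control. SC50 comes from logarithmic regression over at least five dilutions. n = 3.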
Background: The DPPH test is a chemical assay of radical scavenging.

Assay [3] deals with Radical scavenging activity. Nature of the assay: Antioxidant activity against DPPH radical assessed as concentration required for 50% scavenging activity. The format is functional. In outline:
as §2

The species entered for the next assay is Rattus norvegicus. Nature of the assay: Inhibition of rat alpha-glucosidase assessed as p-nitrophenol release. In short, it runs like this:
as §1

In general, Inhibition refers to the drop in the measured response relative to a control, in per cent. Take `O=c1c(O)c(-c2ccc(O)c(O)c2)oc2c1ccc1occc12`: in assay [1], the Inhibition is on record as 37.9%. Besides, the Scavenging in assay [2] was determined as 64.9%. In assay [3], the Activity came out at 21 µM.

Turning to `O=c1cc(-c2ccc(O)c(O)c2)oc2c1ccc1occc12`, the Inhibition in assay [1] was 25.6%. Besides, the Scavenging in assay [2] is 55.1%. For the same compound, the Activity in the assay filed under Rattus norvegicus was 335 µM; in assay [3], 84.6 µM.

Regarding `COc1c(-c2ccc3c(c2)OCO3)oc2cc(O)ccc2c1=O`, in assay [1], the Inhibition stood at 36%. The Scavenging in assay [2] amounted to 68.3%. The Activity in assay [3] came to 39 µM.

For the compound `COc1ccc(-c2cc(=O)c3c(O)cc(OC)cc3o2)cc1` [APIGENIN DIMETHYLETHER], in assay [1], the Inhibition was found to be 4.4%. Moreover, in assay [2], the SC50 entry was “inactive”.

Turning to `COc1ccc2c(=O)c(OC)c(-c3ccc(OC)c(OC)c3)oc2c1` [FISETIN TETRAMETHYL ETHER], in assay [1], the Inhibition is reported as 19.7%. In addition, the SC50 result in assay [2] was “inactive”.

As for `COc1c(-c2ccccc2)oc2c(ccc3occc32)c1=O` [KARANJIN], the Inhibition in assay [1] was 26.3%. For the same compound, the SC50 entry in assay [2] is “inactive”.

For the compound `COc1c(C(=O)/C=C(\O)c2ccc3c(c2)OCO3)ccc2occc12` [OVALITENONE], in assay [1], the Inhibition stood at 29.7%. Also, the SC50 entry in assay [2] is “inactive”.

For `COc1c2ccoc2cc2oc(-c3ccccc3)cc(=O)c12` [PINNATIN], the Inhibition in assay [1] is recorded as 36.5%. For the same compound, the SC50 entry in assay [2] was “inactive”.

In the case of `O=C(O)c1ccc2c(c1)OCO2` [PIPERONYLIC ACID], in assay [1], the Inhibition was 18.4%. Also, the Scavenging in assay [2] came out at 2.4%.

On to `COc1c(-c2ccc3c(c2)OCO3)oc2c3c(ccc2c1=O)OC(C)(C)C=C3` [PONGACHROMENE], for which the Inhibition in assay [1] is recorded as 22.8%. In assay [2], the SC50 result is “inactive”.

Take `O=c1cc(-c2ccc3c(c2)OCO3)oc2c1ccc1occc12` [PONGAGLABRONE]: the Inhibition in assay [1] was found to be 8.6%. Further, the SC50 result in assay [2] is “inactive”.

As to `COc1c(C(=O)/C=C(\O)c2ccccc2)ccc2occc12` [PONGAMOL], in assay [1], the Inhibition was found to be 58.2%. Further, in assay [2], the Scavenging came out at 11.2%. In addition, the Activity in the assay filed under Rattus norvegicus was 104 µM.

For `COc1c(-c2ccc3c(c2)OCO3)oc2c(ccc3occc32)c1=O` [PONGAPIN], the Inhibition in assay [1] came out at 21.4%. Moreover, the SC50 result in assay [2] was “inactive”.

With `COc1cc(O)c2c(=O)cc(-c3ccccc3)oc2c1` [TECHTOCHRYSIN], in assay [1], the Inhibition came out at 28.7%. The SC50 entry in assay [2] is “inactive”.
